In ChEMBL document CHEMBL1138224, “Design, synthesis, and biological evaluation of peptidomimetic inhibitors of factor XIa as novel anticoagulants” (J Med Chem, 2006):
Activity calls are given as the source filed them. The rule behind the calls is not given here.

Tests used:
Coagulation factor XI = Coagulation factor XI (Homo sapiens, UniProt P03951); experiment: Inhibition of factor 11a
Coagulation factor X = Coagulation factor X (Homo sapiens, UniProt P00742); experiment: Inhibition of factor 10a
Prothrombin = Prothrombin (Homo sapiens, UniProt P00734); experiment: Inhibition of thrombin
Plasma [1] = experiment: Anticoagulant activity in human plasma measured by activated […] time; format: functional
Outline: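 Activated partial thromboplastin time in human plasma. Plasma was incubated with compound for 2 min. aPTT reagent was added and incubated 3 min. Prewarmed 30 mM CaCl2 was added and clotting was read up to 300 s. The concentration doubling clotting time was taken from the dose-response curve.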

Plasma [2] = experiment: Anticoagulant activity in human plasma measured by prothrombin time; format: functional
Outline: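 Human plasma with compound prewarmed 3 min at 37 °C, then prewarmed thromboplastin reagent containing calcium added; clotting read over 300 s. Concentration doubling clotting time (2× PT) derived from dose-response curve.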

Homo sapiens [3] = species on record: Homo sapiens; experiment: Selectivity for factor 11a over thrombin
Outline: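 IC50s against factor XIa and thrombin were compared as fold selectivity. Both enzymes used Glp-Pro-Arg-AMC, with 50 nM enzyme and 50 µM substrate in Tris-HCl/NaCl/0.02% Tween 20 at pH 7.4. Ten-point endpoint assays ran for 15-30 min at 30 °C with AMC fluorescence read at 355/460 nm. IC50 came from a one-site dose-response fit.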

Homo sapiens [4] = species on record: Homo sapiens; experiment: Selectivity for factor 11a over factor 10a
Outline: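 Fold selectivity compared IC50s against factor XIa and factor Xa, both in Tris-HCl/NaCl/Tween 20 buffer at pH 7.4. FXIa: Glp-Pro-Arg-AMC, 50 nM enzyme, 50 µM substrate, 15-30 min at 30 °C. FXa: H-Pro-Phe-Arg-AMC at twice those concentrations, 60 min.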

Coagulation factor VII = target: T1, Coagulation factor VII (Homo sapiens, UniProt P08709); experiment: Inhibition of factor 7a
T1 sequence (P08709 whole entry): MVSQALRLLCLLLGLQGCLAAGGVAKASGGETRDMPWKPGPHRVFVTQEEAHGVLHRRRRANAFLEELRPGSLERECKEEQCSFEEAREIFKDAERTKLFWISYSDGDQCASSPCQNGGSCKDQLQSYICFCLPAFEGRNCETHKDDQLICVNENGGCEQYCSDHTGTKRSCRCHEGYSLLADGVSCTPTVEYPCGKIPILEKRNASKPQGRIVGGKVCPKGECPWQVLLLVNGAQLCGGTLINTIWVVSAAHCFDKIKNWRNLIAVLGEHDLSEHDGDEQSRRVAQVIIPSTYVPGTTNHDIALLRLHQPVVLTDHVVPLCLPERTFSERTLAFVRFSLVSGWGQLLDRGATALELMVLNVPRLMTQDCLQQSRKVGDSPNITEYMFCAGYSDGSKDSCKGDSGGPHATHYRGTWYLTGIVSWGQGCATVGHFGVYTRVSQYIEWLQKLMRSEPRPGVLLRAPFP

Plasma kallikrein = Plasma kallikrein (Homo sapiens, UniProt P03952); experiment: Inhibition of plasma kallikrein; format: cell-free
[5] = target: Vitamin K-dependent protein C (Homo sapiens, UniProt P04070); experiment: Inhibition of activated protein C
[6] = Half life in iv dosed rat; format: ADME, organism-based; settings: in vivo
[7] = Clearance in iv dosed rat; format: ADME, organism-based; settings: in vivo
[8] = Volume of distribution in iv dosed rat; format: ADME, organism-based; settings: in vivo, read-out: Vdss
Trypsin = Trypsin (Homo sapiens, UniProt P07477+P07478+P35030); experiment: Inhibition of trypsin; format: protein assay
Outline: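 Trypsin activity was read with the fluorogenic substrate Glp-Pro-Arg-AMC. Conditions were 50 nM enzyme and 50 µM substrate in 100 mM Tris-HCl, 200 mM NaCl and 0.02% Tween 20 at pH 7.4. Ten-point dose-response endpoints were taken after 15-30 min at 30 °C. Released AMC was read at ex 355/em 460 nm, and IC50 came from a one-site nonlinear least-squares fit.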

Rattus norvegicus = experiment: Efficacy in rat venous thrombosis model assessed as reduction in thrombus weight at 0.25 mg/kg, iv; format: functional, organism-based; set-up: dose 0.25 mg/kg
Outline: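 Intravenous infusion at 0.0625 or 0.25 mg/kg in 0.1 M NaOAc pH 4.0 vehicle, started 5 min before induction; clot isolated and weighed 10 min postchallenge. n = 9; Tukey-Kramer test versus vehicle.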

Sequence of Coagulation factor X (P00742 41-179 limits assumed): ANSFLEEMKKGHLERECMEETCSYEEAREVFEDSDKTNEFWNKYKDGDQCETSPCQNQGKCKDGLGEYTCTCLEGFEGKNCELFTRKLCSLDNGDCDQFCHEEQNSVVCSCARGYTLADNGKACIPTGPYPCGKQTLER
Sequence of Coagulation factor X (P00742 235-488 limits assumed): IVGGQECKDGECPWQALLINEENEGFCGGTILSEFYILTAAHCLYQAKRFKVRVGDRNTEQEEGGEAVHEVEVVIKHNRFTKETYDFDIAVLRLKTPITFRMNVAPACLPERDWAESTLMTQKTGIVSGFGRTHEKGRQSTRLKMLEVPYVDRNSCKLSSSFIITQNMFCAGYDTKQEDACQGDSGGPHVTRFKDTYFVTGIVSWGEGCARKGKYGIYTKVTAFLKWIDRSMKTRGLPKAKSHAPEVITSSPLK
Sequence of Coagulation factor XI (P03951 19-387 limits assumed): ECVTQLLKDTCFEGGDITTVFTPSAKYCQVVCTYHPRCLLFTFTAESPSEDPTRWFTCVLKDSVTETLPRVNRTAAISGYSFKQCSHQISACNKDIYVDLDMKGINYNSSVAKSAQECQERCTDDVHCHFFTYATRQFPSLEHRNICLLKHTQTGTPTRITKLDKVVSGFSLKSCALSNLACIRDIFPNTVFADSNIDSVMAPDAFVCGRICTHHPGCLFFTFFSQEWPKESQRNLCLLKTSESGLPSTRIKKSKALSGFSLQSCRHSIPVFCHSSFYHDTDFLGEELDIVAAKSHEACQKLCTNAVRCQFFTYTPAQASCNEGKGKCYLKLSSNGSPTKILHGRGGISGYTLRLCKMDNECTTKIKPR
Sequence of Coagulation factor XI (P03951 388-625 limits assumed): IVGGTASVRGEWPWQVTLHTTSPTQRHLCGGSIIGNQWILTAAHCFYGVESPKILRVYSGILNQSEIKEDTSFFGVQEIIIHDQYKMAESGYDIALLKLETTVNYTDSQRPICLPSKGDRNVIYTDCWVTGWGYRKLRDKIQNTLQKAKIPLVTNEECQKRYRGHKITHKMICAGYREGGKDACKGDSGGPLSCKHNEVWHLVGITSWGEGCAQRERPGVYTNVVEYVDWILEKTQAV
Sequence of Vitamin K-dependent protein C (P04070 43-197 limits assumed): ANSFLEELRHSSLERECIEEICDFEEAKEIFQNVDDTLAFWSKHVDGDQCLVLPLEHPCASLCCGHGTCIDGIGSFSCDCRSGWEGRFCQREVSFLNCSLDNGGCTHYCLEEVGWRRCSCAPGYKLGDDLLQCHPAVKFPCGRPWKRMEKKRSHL
Sequence of Vitamin K-dependent protein C (P04070 212-461 limits assumed): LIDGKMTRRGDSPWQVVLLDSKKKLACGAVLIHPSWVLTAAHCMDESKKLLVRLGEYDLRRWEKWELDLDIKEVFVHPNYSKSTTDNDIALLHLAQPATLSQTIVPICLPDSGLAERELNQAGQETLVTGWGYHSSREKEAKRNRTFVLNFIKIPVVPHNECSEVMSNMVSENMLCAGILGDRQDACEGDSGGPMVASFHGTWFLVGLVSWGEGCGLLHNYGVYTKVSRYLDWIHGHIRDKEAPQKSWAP
Sequence of Plasma kallikrein (P03952 20-390 limits assumed): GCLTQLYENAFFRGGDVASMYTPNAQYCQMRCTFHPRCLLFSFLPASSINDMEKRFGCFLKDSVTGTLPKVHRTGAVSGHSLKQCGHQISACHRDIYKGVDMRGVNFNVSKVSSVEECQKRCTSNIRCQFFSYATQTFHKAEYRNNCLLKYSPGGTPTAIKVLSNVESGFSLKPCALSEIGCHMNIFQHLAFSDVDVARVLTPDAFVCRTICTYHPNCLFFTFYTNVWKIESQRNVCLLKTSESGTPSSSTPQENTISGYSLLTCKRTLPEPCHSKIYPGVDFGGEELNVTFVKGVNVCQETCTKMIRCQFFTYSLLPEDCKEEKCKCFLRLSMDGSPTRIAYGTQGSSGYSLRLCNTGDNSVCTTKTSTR
Sequence of Plasma kallikrein (P03952 391-638 limits assumed): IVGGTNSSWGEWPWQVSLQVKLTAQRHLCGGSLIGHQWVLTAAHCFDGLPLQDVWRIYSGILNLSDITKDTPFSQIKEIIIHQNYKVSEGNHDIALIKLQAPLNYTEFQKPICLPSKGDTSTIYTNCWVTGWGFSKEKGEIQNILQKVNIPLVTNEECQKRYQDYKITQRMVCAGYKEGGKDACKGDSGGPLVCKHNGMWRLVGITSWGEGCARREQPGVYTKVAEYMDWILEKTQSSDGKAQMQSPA

Row | Structure (SMILES) | IC50 (Coagulation factor XI) [nM] | IC50 (Coagulation factor X) [nM] | IC50 (Prothrombin) [nM] | other results
1 | CC(C)C[C@H](NC(=O)NCc1ccccc1)C(=O)N[C@H](C(=O)N[C@@H](CCCNC(=N)N)C(=O)c1nccs1)C(C)C | 136 | > 20000 | 2800 | –
2 | CC(C)[C@H](NC(=O)[C@H](CCCN=C(N)N)NC(=O)N[C@H](C)c1ccc(Br)cc1)C(=O)N[C@@H](CCCN=C(N)N)C(=O)c1nccs1 | 7 | 250 | 440 | –
3 | CC(C)[C@H](NC(=O)[C@H](CCCNC(N)=O)NC(=O)N[C@H](C)c1ccc(Br)cc1)C(=O)N[C@@H](CCCNC(=N)N)C(=O)c1nccs1 | 30 | 1900 | 1100 | 2aPTT (Plasma [1]): 1.35 µM; 2PT (Plasma [2]): 48.6 µM
4 | CC(C)C[C@H](NC(=O)NCc1ccc(Cl)c(Cl)c1)C(=O)N[C@@H](Cc1ccc(O)cc1)C(=O)N[C@@H](CCCNC(=N)N)C(=O)c1nccs1 | 200 | 1700 | 1000 | –
5 | CC(C)[C@H](NC(=O)[C@H](Cc1cccnc1)NC(=O)N[C@H](C)c1ccc(F)cc1)C(=O)N[C@@H](CCCN=C(N)N)C(=O)c1nccs1 | 28 | – | 523 | –
6 | CC(C)C[C@H](NC(=O)OCc1ccccc1)C(=O)N[C@H](C(=O)N[C@@H](CCCN=C(N)N)C(=O)c1nccs1)C(C)C | 356 | – | – | –
7 | CC(C)C[C@H](NC(=O)NCc1ccc(Cl)cc1Cl)C(=O)N[C@H](C(=O)N[C@@H](CCCN=C(N)N)C(=O)c1nccs1)C(C)C | 45 | 13000 | 386 | –
8 | CC(C)C[C@H](NC(=O)NCc1ccc(Cl)c(Cl)c1)C(=O)N[C@@H](C)C(=O)N[C@@H](CCCNC(=N)N)C(=O)c1nccs1 | 920 | 22000 | 10000 | –
9 | CC(C)[C@H](NC(=O)[C@@H](NC(=O)N[C@H](C)c1ccc(Br)cc1)C1CCCCC1)C(=O)N[C@@H](CCCNC(=N)N)C(=O)c1nccs1 | 10 | 2700 | 976 | 2aPTT (Plasma [1]): 15.4 µM; 2PT (Plasma [2]): 178.6 µM
10 | CC(C)[C@H](NC(=O)[C@H](Cc1ccccc1)NNC(=O)NCc1ccc(F)cc1)C(=O)N[C@@H](CCCNC(=N)N)C(=O)c1nccs1 | 160 | – | 4300 | –
11 | CC(C)C[C@H](NC(=O)NC(C)c1ccc(Br)cc1)C(=O)N[C@H](C(=O)N[C@@H](CCCNC(=N)N)C(=O)c1nccs1)C(C)C (some centres undefined) | 10 | 15000 | 1400 | Selectivity ratio (Homo sapiens [3]): 140; Selectivity ratio (Homo sapiens [4]): 1500
12 | CC(C)[C@H](NC(=O)[C@H](Cc1c[nH]c2ccccc12)NC(=O)N[C@H](C)c1ccc(Br)cc1)C(=O)N[C@@H](CCCNC(=N)N)C(=O)c1nccs1 | 29 | 2100 | 710 | –
13 | CC(C)[C@H](NC(=O)[C@H](Cc1ccc(O)cc1)NC(=O)N[C@H](C)c1ccc(Br)cc1)C(=O)N[C@@H](CCCN=C(N)N)C(=O)c1nccs1 | 6 | 1600 | 2040 | IC50 (Coagulation factor VII): 38000 nM; IC50 (Plasma kallikrein): 10 nM; IC50 [5]: 20700 nM; half-life [6]: 45 min; clearance [7]: 32 mL/min/kg; Vd [8]: 0.236 L/kg
14 | CC(C)[C@H](NC(=O)[C@@H](NC(=O)N[C@@H](C)c1ccc(Br)cc1)C1CCCCC1)C(=O)N[C@@H](CCCN=C(N)N)C(=O)c1nccs1 | 132 | 14900 | 5600 | –
15 | CC(C)C[C@H](NC(=O)NCc1ccc(Cl)c(Cl)c1)C(=O)N[C@H](C(=O)N[C@@H](CCCNC(=N)N)C(=O)c1nccs1)C1CCCCC1 | 340 | > 200000 | 7700 | –
16 | CC(C)[C@H](NC(=O)[C@H](Cc1cccnc1)NC(=O)N[C@@H](C)c1ccc(F)cc1)C(=O)N[C@@H](CCCNC(=N)N)C(=O)c1nccs1 | 533 | – | 606 | –

Row | Structure (SMILES) | IC50 (Coagulation factor XI) [nM] | IC50 (Coagulation factor X) [nM] | IC50 (Prothrombin) [nM] | other results
17 | CC(C)[C@H](NC(=O)[C@H](Cc1ccccc1)NNC(=O)Nc1ccccc1)C(=O)N[C@@H](CCCNC(=N)N)C(=O)c1nccs1 | 1920 | > 20000 | 935 | –
18 | CC(C)[C@H](NC(=O)[C@H](Cc1cccnc1)NC(=O)N[C@H](C)c1ccc(Br)cc1)C(=O)N[C@@H](CCCNC(=N)N)C(=O)c1nccs1 | 12 | 1400 | 1400 | Selectivity ratio (Homo sapiens [4]): 200; 2aPTT (Plasma [1]): 2.4 µM; 2PT (Plasma [2]): 31 µM
19 | CC(=O)N[C@@H](CC(C)C)C(=O)N[C@H](C(=O)N[C@@H](CCCN=C(N)N)C(=O)c1nccs1)C(C)C | – | > 200000 | > 200000 | –
20 | CC(C)C[C@H](NC(=O)NCc1ccc(F)cc1)C(=O)N[C@H](C(=O)N[C@@H](CCCNC(=N)N)C(=O)c1nccs1)C(C)C | 114 | > 20000 | 3100 | –
21 | CC(C)[C@H](NC(=O)[C@H](Cc1ccccc1)NNC(=O)c1ccco1)C(=O)N[C@@H](CCCNC(=N)N)C(=O)c1nccs1 | 2200 | – | – | –
22 | CC(C)[C@H](NC(=O)[C@H](Cc1ccccc1)NNC(=O)NCc1ccc(Cl)c(Cl)c1)C(=O)N[C@@H](CCCNC(=N)N)C(=O)c1nccs1 | 90 | 14200 | 6700 | –
23 | CCC(C)[C@H](NC(=O)[C@H](CC(C)C)NC(=O)NCc1ccc(Cl)c(Cl)c1)C(=O)N[C@@H](CCCN=C(N)N)C(=O)c1nccs1 (some centres undefined) | 76 | 85000 | 2600 | –
24 | CCOC(=O)C(CC(C)C)NC(=O)NN[C@@H](Cc1ccccc1)C(=O)N[C@H](C(=O)N[C@@H](CCCNC(=N)N)C(=O)c1nccs1)C(C)C (some centres undefined) | 403 | 15400 | 2100 | –
25 | CC(C)[C@H](NC(=O)[C@H](Cc1ccc(O)cc1)NC(=O)N[C@H](C)c1ccc(Br)cc1)C(=O)N[C@@H](CCCNC(=N)N)C(=O)c1nccs1 | – | – | – | IC50 (Trypsin): 12 nM; Activity (Rattus norvegicus): Active; Selectivity ratio (Homo sapiens [3]): 340; Selectivity ratio (Homo sapiens [4]): 267; 2aPTT (Plasma [1]): 2.4 µM; 2PT (Plasma [2]): 25 µM
26 | CC(C)C[C@H](NC(=O)NCc1ccc(Cl)c(Cl)c1)C(=O)N[C@@H](Cc1ccccc1)C(=O)N[C@@H](CCCN=C(N)N)C(=O)c1nccs1 | 710 | 8500 | 27000 | –
27 | CCOC(=O)C(Cc1ccccc1)NC(=O)NN[C@@H](Cc1ccccc1)C(=O)N[C@H](C(=O)N[C@@H](CCCNC(=N)N)C(=O)c1nccs1)C(C)C (some centres undefined) | 258 | 14300 | 2100 | –
28 | CC(C)[C@H](NC(=O)[C@H](Cc1ccccc1)NNC(=O)Cc1ccco1)C(=O)N[C@@H](CCCNC(=N)N)C(=O)c1nccs1 | 2600 | – | – | –
29 | CC(C)C[C@H](NC(=O)NCc1ccc(Cl)c(Cl)c1)C(=O)N[C@H](C(=O)N[C@@H](CCCN=C(N)N)C(=O)c1nccs1)C(C)C | 63 | > 20000 | 876 | –
30 | CC(C)[C@H](NC(=O)[C@H](CC(N)=O)NC(=O)N[C@H](C)c1ccc(Br)cc1)C(=O)N[C@@H](CCCNC(=N)N)C(=O)c1nccs1 | 8 | 1600 | 400 | 2aPTT (Plasma [1]): 0.56 µM; 2PT (Plasma [2]): 26.3 µM
31 | CC(C)C[C@H](NC(=O)NCc1ccc(Cl)c(Cl)c1)C(=O)N[C@H](C(=O)N[C@@H](CCCN=C(N)N)C(=O)c1nccs1)C(C)(C)C | 9200 | > 200000 | 12000 | –
32 | CC(C)[C@H](NC(=O)[C@H](Cc1ccccc1)NNS(=O)(=O)c1ccc(Cl)c(Cl)c1)C(=O)N[C@@H](CCCNC(=N)N)C(=O)c1nccs1 | 2300 | – | – | –
